Published values from different studies.
Target: Serine/threonine-protein kinase MARK1 (MARK1, Homo sapiens, UniProt Q9P0L2)

Structure (SMILES)	effect on	action	technique	concentration	endpoint	result
Cc1sc(C(=O)NC2COC2)cc1-n1cc(NC(=O)Nc2c(F)cccc2Cl)cn1	enzyme activity	inhibitor		10 µM	remaining activity	95.3%
Cc1ccc(Nc2nccc(N(C)c3ccc4c(C)n(C)nc4c3)n2)cc1S(N)(=O)=O	enzyme activity	inhibitor		10 µM	inhibition	26%
C[C@H](c1ccnc(Nc2nc3ccc(-c4cc(N(C)C)ncn4)cc3[nH]2)c1)N1CCN(C(=O)CC(F)(F)F)CC1	cell-free assay		competition with immobilised ligand	0.1 µM	remaining binding	100%
COc1cc2ncnc(Nc3ccc(Oc4ccccc4)c(C)c3C)c2cc1OC	enzyme activity	inhibitor		1 µM	inhibition	2%
Cc1ncc([N+](=O)[O-])n1C(=NO)c1ccccc1C(F)(F)F	enzyme activity	inhibitor		10 µM	inhibition	34.2%
CNc1cccc2cc(C(=O)Nc3ccc(C(=O)O)cc3)c(=O)[nH]c12	enzyme activity	inhibitor		10 µM	inhibition	-26%
O=C(NCCCNc1ccnc(Nc2cccc(NC(=O)N3CCCC3)c2)n1)C1CCC1	enzyme activity	inhibitor	radiometric	1 µM	remaining activity	72%
CNC(=O)c1cc(Oc2ccc(NC(=O)Nc3ccc(Cl)c(C(F)(F)F)c3)cc2)ccn1	enzyme activity	inhibitor		0.3 µM	inhibition	9%
CCCCN(CCCC)C(=O)CN1C[C@H](c2cc(OC)c3c(c2)OCO3)[C@@H](C(=O)O)[C@@H]1CC(C)(C)CCC	cell-free assay		competition with immobilised ligand	1 µM	remaining binding	96.5%
c1cc(CN2CCOCC2)cc(Nc2nccc(NCCc3cnc[nH]3)n2)c1	enzyme activity	inhibitor	radiometric	1 µM	remaining activity	75%
CCN(CC)CCNC(=O)c1c(C)[nH]c(/C=C2\C(=O)Nc3ccc(F)cc32)c1C	enzyme activity	inhibitor		0.3 µM	inhibition	50%
O=C(NCCCNc1nc(Nc2cccc(NC(=O)N3CCCC3)c2)ncc1I)c1cccs1	enzyme activity	inhibitor	radiometric	1 µM	remaining activity	-5%
COc1cc(Nc2cnc(C#N)c(O[C@H](C)CN(C)C)n2)ncc1-c1cnn(C)c1	enzyme activity	inhibitor	radiometric	1 µM	remaining activity	95%
C=CC(=O)Nc1cc(Nc2nccc(Nc3cc(Cl)c(F)cc3C(C)(C)O)n2)c(OC)cc1N1CC[C@@H](N(C)C)C1	enzyme activity	inhibitor		1 µM	inhibition	4%
CO[C@@H](C)c1c(Nc2ccc([C@@H](N(C)C(=O)C3CCS(=O)(=O)CC3)C(F)(F)F)cc2)cnc2cc(Cl)nn12	cell-free assay		competition with immobilised ligand	1 µM	remaining binding	81%
Brc1cnc(Nc2cccc(CN3CCOCC3)c2)nc1NCCc1c[nH]cn1	enzyme activity	inhibitor	radiometric	1 µM	remaining activity	-3%

Structure (SMILES)	effect on	action	technique	concentration	endpoint	result
CS(=O)(=O)N1CCCC(NC(=O)[C@H](CCC2CCCCC2)NC(=O)c2ccc(CNc3ncnc4c3nnn4-c3ccccc3)cc2)C1 (some centres unmarked)	cell-free assay		competition with immobilised ligand	0.1 µM	remaining binding	74%
O=C(NCCCNc1nc(Nc2cccc(NC(=O)N3CCCC3)c2)ncc1C1CC1)C1CCC1	enzyme activity	inhibitor	radiometric	1 µM	remaining activity	-4%
FC(F)c1nc2ccccc2n1-c1nc(N2CCOCC2)nc(N2CCOCC2)n1	enzyme activity	inhibitor		10 µM	remaining activity	106%
CCCS(=O)(=O)Nc1ccc(F)c(C(=O)c2c[nH]c3ncc(-c4ccc(Cl)cc4)cc23)c1F	enzyme activity	inhibitor		1 µM	inhibition	< 10%
COc1cc2ncnc(Nc3ccc(F)c(Cl)c3)c2cc1OCCCN1CCOCC1	cell-free assay			0.5 µM	remaining signal	116%
FC(F)(F)Oc1cccc(-c2cnc3ccc(-c4ccncc4)nn23)c1	enzyme activity	inhibitor	radiometric	5 µM	activity vs control	95%
CN1CCc2cc(Nc3ncc(C4CC4)c(NCCCNC(=O)C4CCC4)n3)ccc2C1	enzyme activity	inhibitor	radiometric	1 µM	remaining activity	-1%
N#CCCc1ccc2c(c1)-c1[nH]c3ccc([N+](=O)[O-])cc3c1CC(=O)N2	cell-free assay			0.5 µM	remaining signal	67.4%
Cc1cc(C)c(-n2ccn3nc(-c4cccnc4)cc23)cc1NC(=O)c1cc(C#N)cc(S(F)(F)(F)(F)F)c1	cell-free assay		competition with immobilised ligand	0.1 µM	remaining binding	96.7%
Cc1nn(CC(F)(F)F)cc1Nc1ncc(Br)c(NCc2ccc(S(N)(=O)=O)cc2)n1	enzyme activity	inhibitor	radiometric	1 µM	remaining activity	90%
C[C@@]1(Cc2ccc(C#N)cc2)C(=O)N(c2cc(Cl)cc(Cl)c2)c2ncc(C(=O)NC3(c4nc(C5CCC5)no4)CC3)n21	cell-free assay		competition with immobilised ligand	1 µM	remaining binding	100%
Cc1nn(CC(F)(F)F)cc1Nc1ncc(C2CC2)c(NCc2ccc(S(N)(=O)=O)cc2)n1	enzyme activity	inhibitor	radiometric	1 µM	remaining activity	108%
CC(=O)C1=C(C)N(c2cccc(C(F)(F)F)c2)C(=O)N[C@@H]1c1ccc(C#N)nc1	cell-free assay		competition with immobilised ligand	1 µM	remaining binding	100%
COc1cc2c(N3CCN(C(=O)Nc4ccc(OC(C)C)cc4)CC3)ncnc2cc1OCCCN1CCCCC1	cell-free assay			0.5 µM	remaining signal	89.9%
COc1cc(-c2cn(C3CCc4ccccc4N(CC(F)(F)F)C3=O)nn2)ccc1-n1ccc(C)n1 (centres unmarked)	cell-free assay		competition with immobilised ligand	1 µM	remaining binding	99%
O=C1NC(=O)c2cc(Nc3ccc(F)cc3)c(Nc3ccc(F)cc3)cc21	cell-free assay			0.5 µM	remaining signal	98.9%
